Measurements published in ChEMBL document CHEMBL1138064, “Discovery of N-[(3R)-1-azabicyclo[2.2.2]oct-3-yl]furo[2,3-c]pyridine-5-carboxamide, an agonist of the alpha7 nicotinic acetylcholine receptor, for the potential treatment of cognitive deficits in schizophrenia: synthesis and structure--activity relationship” (J Med Chem, 2006).

Assays:
[1] = target: Serotonin 3 (5-HT3) receptor (Homo sapiens) (UniProt P46098+A5X5Y0+O95264+Q70Z44+Q8WXA8); assay: Inhibition of 5HT3 receptor at 1 uM; assay type: protein-complex assay
[2] = target: Nitric oxide synthase, inducible (Homo sapiens) (UniProt P35228); assay: Inhibition of Nitric oxide synthase, inducible at 1 uM
[3] = target: Tyrosine 3-monooxygenase (Homo sapiens) (UniProt P07101); assay: Inhibition of tyrosine hydroxylase at 1 uM
[4] = target: Soluble guanylate cyclase (Homo sapiens) (UniProt Q02153+O75343+P33402+Q02108); assay: Inhibition of stimulated guanylate cyclase at 1 uM; assay type: protein-complex assay
[5] = target: Gastrin/cholecystokinin type B receptor (Homo sapiens) (UniProt P32239); assay: Inhibition of CCK2 receptor at 1 uM
[6] = target: Neuronal acetylcholine receptor; alpha3/beta4 (Homo sapiens, UniProt P30926+P32297); assay: Inhibition of alpha-3-beta-4 nAChR expressed in SHSY5Y cells by FLIPR assay; assay type: functional, cell-based, SH-SY5Y
How it was run: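 FLIPR cell-based functional assay in SH-SY5Y cells, which carry α3β4-containing ganglion-type nAChRs; tested for agonist and antagonist activity; IC50 in µM.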

[7] = Half life in Sprague-Dawley rat liver microsome; assay type: ADME; settings: liver microsomes
[8] = target: D(3) dopamine receptor (Homo sapiens) (UniProt P35462); assay: Inhibition of D3 receptor at 1 uM
[9] = target: Cannabinoid receptor 2 (Homo sapiens) (UniProt P34972); assay: Inhibition of CB2 receptor at 1 uM
[10] = target: D(1B) dopamine receptor (Homo sapiens) (UniProt P21918); assay: Inhibition of D5 receptor at 1 uM
Homo sapiens = species: Homo sapiens; assay: Inhibition of site 2 of sodium channel at 1 uM
[11] = Oral bioavailability in rat constant infusion model; assay type: ADME, organism-based; settings: in vivo
How it was run: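 Rat clearance and oral bioavailability derived from a constant infusion model.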

[12] = target: D(1A) dopamine receptor (Homo sapiens) (UniProt P21728); assay: Inhibition of D1 receptor at 1 uM
Cytochrome P450 2D6 = Cytochrome P450 2D6 (Homo sapiens, UniProt P10635); assay: Inhibition of CYP2D6; assay type: ADME
[13] = target: Adenosine receptor A3 (Homo sapiens) (UniProt P0DMS8); assay: Inhibition of adenosine A3 receptor at 1 uM
[14] = target: D(2) dopamine receptor (Homo sapiens) (UniProt P14416); assay: Inhibition of D2 receptor at 1 uM
[15] = target: Epidermal growth factor receptor (Homo sapiens) (UniProt P00533); assay: Inhibition of EGFR at 1 uM
[16] = target: Adrenergic receptor alpha-2 (Homo sapiens) (UniProt P08913+P18825+P18089); assay: Inhibition of adrenergic alpha2 receptor at 1 uM; assay type: protein assay
[17] = target: Sodium/potassium-transporting ATPase (Homo sapiens) (UniProt P05023+P14415+P05026+P50993+P54709+P13637+Q13733+P54710); assay: Inhibition of Sodium/potassium-transporting ATPase at 1 uM; assay type: protein-complex assay
[18] = target: Type-2 angiotensin II receptor (Homo sapiens) (UniProt P50052); assay: Inhibition of AT2 receptor at 1 uM
[19] = target: Endothelin-1 receptor (Homo sapiens) (UniProt P25101); assay: Inhibition of human ETA receptor at 1 uM
[20] = target: Sodium-dependent dopamine transporter (Homo sapiens) (UniProt Q01959); assay: Inhibition of dopamine uptake at human DA transporter at 1 uM
[21] = target: Vasoactive intestinal polypeptide receptor 2 (Homo sapiens) (UniProt P41587); assay: Inhibition of PACAP receptor at 1 uM
[22] = target: Somatostatin receptor (Homo sapiens) (UniProt P35346+P30874+P31391+P30872+P32745); assay: Inhibition of sst receptor at 1 uM; assay type: protein assay
[23] = target: D(4) dopamine receptor (Homo sapiens) (UniProt P21917); assay: Inhibition of D4.4 receptor at 1 uM
[24] = target: Atrial natriuretic peptide receptor (Homo sapiens) (UniProt P20594+P16066+P17342); assay: Inhibition of ANP receptor at 1 uM; assay type: protein assay
[25] = target: cGMP-dependent 3',5'-cyclic phosphodiesterase (Homo sapiens) (UniProt O00408); assay: Inhibition of PDE2 at 1 uM
[26] = target: Endothelin receptor type B (Homo sapiens) (UniProt P24530); assay: Inhibition of human ETB receptor at 1 uM
[27] = target: B2 bradykinin receptor (Homo sapiens) (UniProt P30411); assay: Inhibition of B2 receptor at 1 uM
[28] = target: Serotonin 3 (5-HT3) receptor; assay: Activity at 5HT3 receptor expressed in SHEP1 cells by FLIPR assay; assay type: functional, cell-based, Homo sapiens
How it was run: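 Cell-based FLIPR functional assay in SH-EP1 cells expressing 5-HT3.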

[29] = Oral bioavailability in rat at 5 mg/kg; assay type: ADME, organism-based; settings: in vivo
[30] = target: Muscarinic acetylcholine receptor M4 (Homo sapiens) (UniProt P08173); assay: Inhibition of M4 receptor at 1 uM
[31] = target: Prostaglandin G/H synthase 2 (Homo sapiens) (UniProt P35354); assay: Inhibition of COX2 at 1 uM

Chain of Neuronal acetylcholine receptor; alpha3/beta4 (P30926 whole entry): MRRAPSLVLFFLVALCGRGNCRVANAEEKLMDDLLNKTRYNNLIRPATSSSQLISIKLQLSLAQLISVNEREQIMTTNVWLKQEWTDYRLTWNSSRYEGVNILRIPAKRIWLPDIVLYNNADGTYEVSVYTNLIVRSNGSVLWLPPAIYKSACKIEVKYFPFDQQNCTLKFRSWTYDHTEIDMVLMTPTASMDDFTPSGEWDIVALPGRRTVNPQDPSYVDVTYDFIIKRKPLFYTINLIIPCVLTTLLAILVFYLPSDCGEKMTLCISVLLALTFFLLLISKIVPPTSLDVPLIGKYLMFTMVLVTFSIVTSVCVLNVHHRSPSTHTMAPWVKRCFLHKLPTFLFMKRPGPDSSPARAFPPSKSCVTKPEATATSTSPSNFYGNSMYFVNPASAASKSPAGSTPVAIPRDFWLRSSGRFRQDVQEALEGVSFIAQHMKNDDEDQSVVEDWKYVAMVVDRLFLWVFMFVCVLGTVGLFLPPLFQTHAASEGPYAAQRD
Chain of Neuronal acetylcholine receptor; alpha3/beta4 (P32297 whole entry): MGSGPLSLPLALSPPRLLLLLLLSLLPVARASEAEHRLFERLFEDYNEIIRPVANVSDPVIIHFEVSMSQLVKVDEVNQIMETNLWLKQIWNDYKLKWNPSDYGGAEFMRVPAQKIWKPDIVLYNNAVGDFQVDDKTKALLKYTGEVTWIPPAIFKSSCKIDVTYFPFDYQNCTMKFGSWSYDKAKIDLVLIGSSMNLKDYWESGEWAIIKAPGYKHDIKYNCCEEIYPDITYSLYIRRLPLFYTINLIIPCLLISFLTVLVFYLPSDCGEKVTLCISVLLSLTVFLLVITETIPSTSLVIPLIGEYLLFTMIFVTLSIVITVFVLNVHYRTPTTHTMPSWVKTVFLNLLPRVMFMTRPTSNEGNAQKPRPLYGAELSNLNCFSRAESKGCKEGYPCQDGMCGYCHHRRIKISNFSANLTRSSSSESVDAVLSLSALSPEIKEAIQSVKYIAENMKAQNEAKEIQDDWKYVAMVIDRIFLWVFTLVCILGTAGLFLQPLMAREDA
Chain of Nitric oxide synthase, inducible (Homo sapiens) (P35228 whole entry): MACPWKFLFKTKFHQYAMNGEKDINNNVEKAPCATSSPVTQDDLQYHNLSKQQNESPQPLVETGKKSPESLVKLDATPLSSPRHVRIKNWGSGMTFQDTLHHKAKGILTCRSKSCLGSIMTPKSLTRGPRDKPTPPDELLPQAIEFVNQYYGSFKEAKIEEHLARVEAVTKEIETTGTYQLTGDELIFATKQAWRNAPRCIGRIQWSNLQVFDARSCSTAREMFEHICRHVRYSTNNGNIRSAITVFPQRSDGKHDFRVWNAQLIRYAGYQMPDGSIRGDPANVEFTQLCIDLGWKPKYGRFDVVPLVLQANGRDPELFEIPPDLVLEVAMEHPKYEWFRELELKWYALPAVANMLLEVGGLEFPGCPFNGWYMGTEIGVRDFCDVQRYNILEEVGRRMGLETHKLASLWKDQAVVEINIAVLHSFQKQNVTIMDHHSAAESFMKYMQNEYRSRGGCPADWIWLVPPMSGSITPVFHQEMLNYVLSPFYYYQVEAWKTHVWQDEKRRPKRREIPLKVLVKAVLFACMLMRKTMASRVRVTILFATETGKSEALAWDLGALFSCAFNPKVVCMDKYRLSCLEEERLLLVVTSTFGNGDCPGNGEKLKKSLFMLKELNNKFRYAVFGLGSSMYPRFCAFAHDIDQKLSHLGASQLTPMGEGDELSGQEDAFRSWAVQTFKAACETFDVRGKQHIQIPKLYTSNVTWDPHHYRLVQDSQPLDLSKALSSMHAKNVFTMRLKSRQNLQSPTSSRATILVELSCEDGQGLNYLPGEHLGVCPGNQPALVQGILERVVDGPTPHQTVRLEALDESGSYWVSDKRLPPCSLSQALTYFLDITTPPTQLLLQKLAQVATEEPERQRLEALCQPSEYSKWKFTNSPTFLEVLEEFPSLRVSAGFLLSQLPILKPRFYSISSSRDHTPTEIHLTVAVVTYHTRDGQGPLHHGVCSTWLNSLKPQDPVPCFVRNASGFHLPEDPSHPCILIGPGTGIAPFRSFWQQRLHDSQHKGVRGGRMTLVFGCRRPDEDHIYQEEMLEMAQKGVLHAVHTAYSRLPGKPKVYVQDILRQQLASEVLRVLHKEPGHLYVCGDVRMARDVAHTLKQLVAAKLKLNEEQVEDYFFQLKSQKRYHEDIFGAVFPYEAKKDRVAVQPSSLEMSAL
Chain of cGMP-dependent 3',5'-cyclic phosphodiesterase (Homo sapiens) (O00408 whole entry): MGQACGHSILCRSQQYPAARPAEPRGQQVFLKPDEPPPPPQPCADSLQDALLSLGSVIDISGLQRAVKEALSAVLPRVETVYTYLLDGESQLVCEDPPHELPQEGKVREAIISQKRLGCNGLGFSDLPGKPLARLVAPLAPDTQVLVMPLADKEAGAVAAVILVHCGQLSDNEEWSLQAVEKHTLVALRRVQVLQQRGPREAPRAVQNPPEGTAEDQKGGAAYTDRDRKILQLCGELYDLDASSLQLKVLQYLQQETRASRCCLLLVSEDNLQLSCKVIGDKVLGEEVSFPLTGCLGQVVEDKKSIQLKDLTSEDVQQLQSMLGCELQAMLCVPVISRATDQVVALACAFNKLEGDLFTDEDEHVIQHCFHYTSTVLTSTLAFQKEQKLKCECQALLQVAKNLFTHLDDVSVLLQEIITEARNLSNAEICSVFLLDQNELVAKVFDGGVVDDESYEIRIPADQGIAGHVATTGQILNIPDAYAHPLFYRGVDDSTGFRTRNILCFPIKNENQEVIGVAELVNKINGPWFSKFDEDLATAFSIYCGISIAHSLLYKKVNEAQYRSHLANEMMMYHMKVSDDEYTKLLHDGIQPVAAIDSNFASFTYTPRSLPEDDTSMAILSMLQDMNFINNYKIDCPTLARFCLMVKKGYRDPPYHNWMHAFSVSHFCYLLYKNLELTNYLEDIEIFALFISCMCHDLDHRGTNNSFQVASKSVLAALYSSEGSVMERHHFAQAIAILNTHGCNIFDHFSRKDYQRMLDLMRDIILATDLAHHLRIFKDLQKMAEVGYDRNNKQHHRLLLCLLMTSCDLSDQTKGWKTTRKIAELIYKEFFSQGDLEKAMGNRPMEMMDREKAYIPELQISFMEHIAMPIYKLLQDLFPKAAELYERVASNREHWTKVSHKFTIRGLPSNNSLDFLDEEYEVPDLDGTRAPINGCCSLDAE
Chain of D(1A) dopamine receptor (Homo sapiens) (P21728 whole entry): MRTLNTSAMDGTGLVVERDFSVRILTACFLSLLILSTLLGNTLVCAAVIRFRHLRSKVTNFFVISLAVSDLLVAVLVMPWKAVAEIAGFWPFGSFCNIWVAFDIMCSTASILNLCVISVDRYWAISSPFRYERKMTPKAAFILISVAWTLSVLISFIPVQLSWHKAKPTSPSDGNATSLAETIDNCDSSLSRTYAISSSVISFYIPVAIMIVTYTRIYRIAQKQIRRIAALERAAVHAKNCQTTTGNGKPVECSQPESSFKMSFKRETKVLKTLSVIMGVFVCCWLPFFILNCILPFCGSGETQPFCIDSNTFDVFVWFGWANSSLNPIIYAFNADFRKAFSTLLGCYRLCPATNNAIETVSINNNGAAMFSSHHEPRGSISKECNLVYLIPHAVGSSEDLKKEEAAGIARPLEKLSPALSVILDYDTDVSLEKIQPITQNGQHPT
Chain of Muscarinic acetylcholine receptor M4 (Homo sapiens) (P08173 whole entry): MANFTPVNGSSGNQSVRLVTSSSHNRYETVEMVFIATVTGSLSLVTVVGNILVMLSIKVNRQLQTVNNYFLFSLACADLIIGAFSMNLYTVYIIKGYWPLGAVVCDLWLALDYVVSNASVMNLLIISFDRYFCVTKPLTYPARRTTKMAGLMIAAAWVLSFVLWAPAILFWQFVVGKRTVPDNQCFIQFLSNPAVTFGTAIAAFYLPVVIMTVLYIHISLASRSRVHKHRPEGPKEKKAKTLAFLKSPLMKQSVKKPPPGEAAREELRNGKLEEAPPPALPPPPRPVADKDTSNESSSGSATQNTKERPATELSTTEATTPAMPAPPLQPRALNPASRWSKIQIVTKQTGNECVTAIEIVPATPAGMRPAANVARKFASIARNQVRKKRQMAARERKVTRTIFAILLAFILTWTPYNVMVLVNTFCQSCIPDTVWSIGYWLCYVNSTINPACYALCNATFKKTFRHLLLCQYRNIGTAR
Chain of Cannabinoid receptor 2 (Homo sapiens) (P34972 whole entry): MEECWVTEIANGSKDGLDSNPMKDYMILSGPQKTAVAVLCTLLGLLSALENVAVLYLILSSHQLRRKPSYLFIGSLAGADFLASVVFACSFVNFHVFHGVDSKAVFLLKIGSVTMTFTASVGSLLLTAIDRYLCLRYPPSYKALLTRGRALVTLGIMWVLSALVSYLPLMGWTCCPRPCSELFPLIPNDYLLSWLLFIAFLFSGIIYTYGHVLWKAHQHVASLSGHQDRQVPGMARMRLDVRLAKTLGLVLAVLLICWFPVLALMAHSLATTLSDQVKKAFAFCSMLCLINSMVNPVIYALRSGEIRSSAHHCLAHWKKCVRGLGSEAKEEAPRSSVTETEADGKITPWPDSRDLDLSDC
Chain of Tyrosine 3-monooxygenase (Homo sapiens) (P07101 whole entry): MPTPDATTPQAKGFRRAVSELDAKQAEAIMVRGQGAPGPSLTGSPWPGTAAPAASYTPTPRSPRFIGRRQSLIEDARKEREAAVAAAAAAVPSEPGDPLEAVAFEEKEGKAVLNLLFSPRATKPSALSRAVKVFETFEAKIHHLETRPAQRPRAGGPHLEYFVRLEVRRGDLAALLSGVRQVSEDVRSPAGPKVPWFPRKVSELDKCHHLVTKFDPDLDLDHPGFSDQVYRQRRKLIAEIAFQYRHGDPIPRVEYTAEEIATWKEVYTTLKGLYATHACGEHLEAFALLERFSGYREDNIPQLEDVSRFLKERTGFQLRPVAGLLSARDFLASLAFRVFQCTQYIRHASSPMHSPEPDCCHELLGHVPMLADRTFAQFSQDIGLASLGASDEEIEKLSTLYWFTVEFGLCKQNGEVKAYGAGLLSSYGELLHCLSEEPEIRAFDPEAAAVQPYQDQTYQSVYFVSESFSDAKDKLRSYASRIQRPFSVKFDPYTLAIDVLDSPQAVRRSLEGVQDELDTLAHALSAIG

With `O=C(N[C@H]1CN2CCC1CC2)c1cc2ccoc2cn1` [PHA-543613] the inhibition [1] was 67%, the inhibition [2] was less than 10% and the inhibition [3] was less than 10%. It also gave an inhibition [4] of less than 10%, an inhibition [5] of less than 10% and an IC50 [6] greater than 100 µM. It also gave a half-life [7] of 40 min, an inhibition [8] of 10% and an inhibition [9] of less than 10%. For the same molecule, the inhibition [10] was less than 10%, the inhibition (Homo sapiens) was 13% and the bioavailability [11] was 63%. The inhibition [12] was less than 10%, the IC50 (Cytochrome P450 2D6) was greater than 10 µM and the inhibition [13] was 12%. For the same molecule, the inhibition [14] was less than 10%, the inhibition [15] was less than 10% and the inhibition [16] was 14%. It also gave an inhibition [17] of less than 10%, an inhibition [18] of less than 10% and an inhibition [19] of less than 10%. The inhibition [20] was less than 10%, the inhibition [21] was less than 10% and the inhibition [22] was less than 10%. It also gave an inhibition [23] of 10%, an inhibition [24] of less than 10% and an inhibition [25] of 25%. It also gave an inhibition [26] of less than 10%, an inhibition [27] of less than 10% and a Ki [28] of 0.628 µM. The bioavailability [29] was 65%, the inhibition [30] was less than 10% and the inhibition [31] was 14%.
